# Screening results (PubChem BioAssay)
# The list is not random: actives were taken first. Their share in the collection is about 3.4%.
# TMEM16A inh – inhibitors of mouse TMEM16A calcium-activated chloride channel; HEK293 TMEM16A/YFP iodide influx fluorescence, ionomycin; normalized B-score (activity score, 25-100; higher = stronger inhibition) at 10 µM; 1.2% of 310,000 active; AID 588511;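 active = ratio plate-corrected score three or more library SD toward inhibition, starting fluorescence score within five deviations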;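 note: score derived from kinetic fluorescence span divided by baseline fluorescence per well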
# MC4R barr agon – agonists of human melanocortin 4 receptor (MC4R) beta-arrestin; P32245; U2OS MC4R beta-arrestin complementation, luminescence; percent of melanotan II response, DMSO zero; activation, % at 8.9 µM; 0.98% of 360,000 active; AID 540308;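 active = activation above a per-plate cutoff, the mean activation of sample wells on that plate plus 3 SD, cut at about 8% in these data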
# MIN6 prolif – MIN6 beta-cell proliferation induction; proliferation, % at 10 µM; MIN6 cells proliferation, ATPlite luminescence, 48 h; cells starved in 0.2% serum; 100% = growth in 10% serum; AID 2380; 0.29% of 330,000 active;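 active = compounds whose signal lies at least 3.5 SD above the mean of all wells on their plate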
# MC4R antagonist – antagonists of human melanocortin 4 receptor (MC4R) | 0.48% of 360,000 active | AID 540295 | MC4R-expressing cells, MTII-stimulated cAMP, LANCE TR-FRET | P32245 | inhibition, % at 6.5 µM;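 active = inhibition above its plate's cutoff, the mean of tested wells on that plate plus 3 SD, cut at about 29% in these data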
#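 System: U2OS cells stably expressing human melanocortin 4 receptor (MC4R). Reagent: Melanotan II challenge after compound preincubation. Doses: 6.5 µM. Times: 30-min compound, 1-h challenge, 1-h detection, room temperature. Measured by: TR-FRET with Eu-cAMP and labeled anti-cAMP, 671 nm. Replicates: singlicate.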
# TMEM16A act – mouse TMEM16A channel activation, primary screen; HEK293 TMEM16A/YFP-H148Q/I152L, iodide quench fluorescence; active compounds read low; 0.3% of 340,000 active; AID 623877; B-score at 10 µM;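 active = fluorescence-ratio B-score plate-corrected deviation score at least 3 library SD below zero, with starting fluorescence score within 5 deviations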;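 note: channel opened by trigger with iodide after compound preincubation; score built on the fluorescence ratio of max minus min over baseline; more negative score means more quench and so TMEM16A activation or potentiation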
# HTR2A ag – agonists of mouse serotonin 5-HT2A receptor (HTR2A). CHO-K1 mHTR2A beta-arrestin complementation, luminescence; percent of 30 µM serotonin response. 0.66% of 360,000 active. AID 624169. activation, % at 7.6 µM;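 active = activation above a run cutoff, the mean activation of all tested compounds plus 3 SD, cut at about 14% in these data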
# TMEM16A reconf – re-confirmation of mouse TMEM16A chloride channel inhibitors; HEK293 TMEM16A/YFP-H148Q, iodide quench fluorescence; ionomycin added to raise cell calcium; 39% of 2,300 active; inhibition, % at 10 µM; AID 652189; shares compounds with TMEM16A inh;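 active = mean duplicate percent inhibition, scaled so buffer wells are 0 and the reference blocker 100, over three buffer SD above buffer mean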
# HEK293 Ca mobil – alters calcium mobilization in TMEM16A HEK293 cells, counter-screen. AID 652231. 2% of 2,300 active. TMEM16A/YFP HEK293, Fluo4 calcium mobilization. calcium response (% of ionomycin), % at 10 µM. shares compounds with TMEM16A inh;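 active = duplicate-averaged calcium signal over 20% of the ionomycin maximum, relative to buffer baseline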;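 note: each well's signal is peak minus trough fluorescence divided by its pre-addition baseline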
# Parental YFP cnt – acts in parental YFP-HEK293 cells lacking TMEM16A, counter-screen; shares compounds with TMEM16A inh; iodide YFP quench, ionomycin; YFP ratio F(max-min)/F0 at 10 µM; 2,300 tested, under 10 active; AID 652233;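 active = yellow fluorescent protein signal ratio exceeding the buffer control mean by over 5 SD of those controls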;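 note: ratio is mean of duplicate wells from kinetic YFP trace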
# ClC-1 rat inh – selectivity of TMEM16A inhibitors: inhibition of rat ClC-1 chloride channel; shares compounds with TMEM16A inh; CHO ClC-1-YFP, iodide influx fluorescence quench; iodide control reads 0, buffer control 100; ratio percent, % at 10 µM; 2,300 tested, under 10 active; AID 652236;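 active = duplicate-mean ratio percent above the mean of iodide-only control wells, which defines zero, plus 5 of their SD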;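 note: higher percent means stronger block of ClC-1 iodide influx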
# Target sequence (P35524 whole entry, looked up): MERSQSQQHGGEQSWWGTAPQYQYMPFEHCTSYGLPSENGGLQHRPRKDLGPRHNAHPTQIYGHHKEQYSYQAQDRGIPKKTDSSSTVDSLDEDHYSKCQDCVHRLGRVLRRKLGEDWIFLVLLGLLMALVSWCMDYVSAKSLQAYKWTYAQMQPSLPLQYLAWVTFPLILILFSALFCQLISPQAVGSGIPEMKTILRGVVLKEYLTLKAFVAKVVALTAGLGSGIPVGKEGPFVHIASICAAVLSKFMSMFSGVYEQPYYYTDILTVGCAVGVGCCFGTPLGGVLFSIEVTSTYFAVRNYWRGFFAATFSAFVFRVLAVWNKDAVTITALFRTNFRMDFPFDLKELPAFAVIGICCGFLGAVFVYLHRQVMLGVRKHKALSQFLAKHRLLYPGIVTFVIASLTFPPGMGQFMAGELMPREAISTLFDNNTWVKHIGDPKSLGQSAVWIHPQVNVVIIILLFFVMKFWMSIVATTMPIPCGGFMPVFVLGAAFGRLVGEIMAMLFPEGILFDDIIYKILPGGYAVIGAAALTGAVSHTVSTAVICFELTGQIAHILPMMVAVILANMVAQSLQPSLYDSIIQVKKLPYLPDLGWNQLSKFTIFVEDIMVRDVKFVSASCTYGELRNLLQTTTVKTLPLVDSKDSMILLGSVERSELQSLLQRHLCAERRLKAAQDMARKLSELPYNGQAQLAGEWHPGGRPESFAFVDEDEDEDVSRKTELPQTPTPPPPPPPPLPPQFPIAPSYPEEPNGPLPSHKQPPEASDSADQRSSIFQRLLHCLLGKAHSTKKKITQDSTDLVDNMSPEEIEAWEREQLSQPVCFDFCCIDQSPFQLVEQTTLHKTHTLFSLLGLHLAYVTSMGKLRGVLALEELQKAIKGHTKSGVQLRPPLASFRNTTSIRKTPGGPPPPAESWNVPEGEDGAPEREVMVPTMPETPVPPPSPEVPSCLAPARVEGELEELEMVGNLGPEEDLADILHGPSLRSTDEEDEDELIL
# Hits are given with their value; i = inactive; nt = no result shown.
SMILES,TMEM16A inh,MC4R barr agon,MIN6 prolif,MC4R antagonist,TMEM16A act,HTR2A ag,TMEM16A reconf,HEK293 Ca mobil,Parental YFP cnt,ClC-1 rat inh
CC1(C(=O)Nc2ccc(Cl)c(C(F)(F)F)c2)Cc2c(-c3ccc(C(N)=O)cc3)ccnc2O1 (centres undefined),nt,i,nt,i,nt,i,nt,nt,nt,nt
COc1ccc(Cn2c(=O)[nH]c3cc(C(=O)N4CCN(Cc5ccccc5)CC4)ccc3c2=O)cc1,25,i,i,i,i,i,i,i,i,i
CCc1noc(C)c1C(=O)OCC(=O)Nc1nc(-c2ccc(F)c(F)c2)cs1,nt,i,i,i,i,i,nt,nt,nt,nt
COc1ccc(/C=C(/NC(=O)c2ccc(OC)cc2)C(=O)NCCc2c[nH]c3ccccc23)cc1,i,i,i,i,i,i,nt,nt,nt,nt
CCOc1ccc(Nc2nc(NCCN3CCOCC3)nc(OC)n2)cc1,100,i,i,i,i,i,i,i,i,i
CCC(C)n1c(C)nc2c(c1=O)c1nc3ccccc3nc1n2CCC1=CCCCC1 (centres undefined),25,i,i,i,i,i,21.5%,i,i,i
Cc1nc2ccc(NC(=O)/C=C/C(=O)O)cc2nc1C,i,i,i,i,i,i,nt,nt,nt,nt
Cc1cccc2c1nc(-c1ccccc1)n1cnnc21,i,i,i,i,i,i,nt,nt,nt,nt
Cc1cc(C)nc(N2CCN(c3ccc(F)cc3)CC2)n1,i,i,i,i,i,i,nt,nt,nt,nt
Cc1cccc(NC(=O)C2C(c3ccccc3)C2(Cl)Cl)c1 (centres undefined),100,i,i,i,i,i,i,i,i,i
CCOC(=O)c1cc(C)n(Cc2cccc(OC)c2OC)c1C,25,i,i,i,i,i,29%,i,i,i
O=C(O)c1ccccc1C(=O)N1CCN(c2ccccc2)CC1,i,i,i,i,i,i,nt,nt,nt,nt
CCN(CC)CCCCOc1ccccc1OC,100,i,i,i,i,i,i,i,i,i
CCOc1cccc(/C=C/c2cc(C(=O)O)c3ccccc3n2)c1OC,i,i,i,i,i,i,nt,nt,nt,nt
CC(NC(=O)Cn1cc2c(n1)CCCCC2)c1ccccc1 (centres undefined),25,i,i,i,i,i,i,i,i,i
CCCc1cc(C(=O)Nc2cccc(Cl)c2C)no1,25,i,i,i,i,i,i,i,i,i
CC(C)Cn1c(N)c(C(=O)CSc2nnc(C3CC3)n2C2CC2)c(=O)n(C)c1=O,nt,i,i,i,i,i,nt,nt,nt,nt
CCC(C)C(NC(=O)C1CCC(C)CC1)C(=O)Nc1cc(OC)ccc1OC (centres undefined),25,i,i,i,i,i,i,i,i,i
Cc1sc2ncnc(NCC(O)c3ccc([N+](=O)[O-])cc3)c2c1C (centres undefined),100,i,i,i,i,i,28.0%,i,i,i
O=C(COc1ccc(Br)cc1)c1ccc2c(c1)CCCC2,25,i,i,i,i,i,i,i,i,i
CCN(CC)S(=O)(=O)c1cccc(-c2nnc(SCc3nc4ccccc4s3)o2)c1,100,i,i,i,i,i,18%,i,i,i
c1nc(NCC2CCCO2)c2[nH]cnc2n1 (centres undefined),25,i,i,i,i,i,i,i,i,i
CCN(c1ccccc1)S(=O)(=O)c1csc(C(N)=O)c1,i,i,i,i,i,i,nt,nt,nt,nt
COc1ccccc1OCCCOc1ccc(C)cc1Br,i,i,i,i,i,i,nt,nt,nt,nt
COC(=O)c1ccc(CSc2nc(C(F)(F)F)c3c(c2C#N)CCC3)o1,100,i,i,i,i,i,i,i,i,i
SMILES,TMEM16A inh,MC4R barr agon,MIN6 prolif,MC4R antagonist,TMEM16A act,HTR2A ag,TMEM16A reconf,HEK293 Ca mobil,Parental YFP cnt,ClC-1 rat inh
CC1=CC(C)(C)N2C(=O)C3(C(C#N)=C(N)Oc4cc(O)ccc43)c3c(C)c(C)cc1c32 (centres undefined),100,i,i,i,i,i,45%,i,i,i
Cc1cccc(Cc2nnc(CCC(=O)N3CCCCC3c3nccs3)o2)c1 (centres undefined),i,i,i,i,i,i,nt,nt,nt,nt
COc1ccc(N2CC(O)=C(c3n(C)c4ccccc4[n+]3C)C2=N)cc1,25,i,i,i,i,i,i,i,i,i
COc1ccc(-c2nc(CN3CCN(c4ncnc5ccccc45)CC3)c(C)o2)c(OC)c1,100,i,i,i,i,i,20%,i,i,i
O=Cc1cn(-c2ccccc2)nc1-c1cc2c(ccc3ccccc32)oc1=O,25,i,i,i,i,i,i,i,i,i
c1ccc(-c2csc(N3CCN(c4ccccn4)CC3)n2)cc1,25,i,i,i,i,i,i,i,i,i
O=C(CCCC(=O)Nc1ccccc1Br)N/N=C/c1c(F)cccc1Cl,i,i,i,i,i,i,nt,nt,nt,nt
Cc1ccc(S(=O)(=O)N(C)C)cc1NC(=O)C(C)N(C)CCOc1ccc(Cl)cc1 (centres undefined),25,i,i,i,i,i,i,i,i,i
Cc1ccc(S(=O)(=O)N2CCN(C(=O)COC(=O)CCOc3ccccc3C)CC2)c(C)c1,nt,i,i,i,i,i,nt,nt,nt,nt
CCCCn1c(N)c(N(CCOC)C(=O)COC(=O)COc2ccccc2C#N)c(=O)[nH]c1=O,i,i,i,i,i,i,nt,nt,nt,nt
CCc1cc2cc3c(cc2nc1SCC(=O)OC(C)C)OCO3,100,i,i,i,i,i,i,i,i,i
CCCCOCCCNc1ncnc2c1[nH]c1ccccc12,100,i,i,i,i,i,56%,i,i,i
CCSc1nnc(NC(=O)NC(CC)(C(F)(F)F)C(F)(F)F)s1,100,i,i,i,i,i,16%,i,i,i
CCC(C(=O)OCC(=O)Nc1ccc(Cl)c(S(=O)(=O)N(C)C)c1)c1ccccc1 (centres undefined),25,i,i,i,i,i,20%,i,i,i
CCC(=O)Nc1c(-c2ccc3ccccc3c2)nc2ccccn12,i,i,i,i,i,i,nt,nt,nt,nt
Cc1ccc(OCC(=O)Nc2ccc3c4c(cccc24)CC3)c(C)c1,i,i,i,i,i,i,nt,nt,nt,nt
